Tests used:
Assay type in all cases: functional
Rattus norvegicus [1] = experiment: Compound was tested for the inhibition of rat reversed passive Arthus pleurisy after peroral administration of 100 mg/kg dose at 0.37 mL of exudate volume with 0.46 mL of control (injected intrapleurally); conditions: route oral
Procedure, shortened: (§1)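 Male Wistar rats (about 250 g) were given compound orally before the antiserum. Under ether anesthesia, 0.2 mL rabbit anti-egg albumin antiserum was injected intrapleurally. After 30 min, egg albumin (15 mg/100 g body weight in 0.1 mL saline) was given iv. Rats were killed 4.5 h later and the thoracic cavity was rinsed with 5 mL saline. Exudate volume and infiltrated cell number were measured, with inhibition % versus controls as mean ± SEM.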

Rattus norvegicus [2] = experiment: Inhibition of Zymosan-induced rat's paw edema(ZPE) after peroral administration of 100 mg/kg dose.; conditions: route oral
Procedure, shortened: (§2)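 Male Wistar rats (about 150 g) were dosed orally with compound suspended in 5% arabic gum, 1 h before a subplantar hind-paw injection of 0.1 mL saline. The irritant was 1% zymosan for 33 or 1% λ-carrageenin for 34. Paw volume was measured by plethysmograph before dosing and at 4 h (zymosan) or 3 h (carrageenin). Swelling is relative to initial volume, as mean ± SEM. % inhibition is versus the control group's mean swelling.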

Rattus norvegicus [3] = experiment: Compound was tested for the inhibition of rat reversed passive Arthus pleurisy after peroral administration of 100 mg/kg dose at 1.59+/-0.13*10e6 no of cells with 2.17*10e6 cells of control; conditions: route oral; procedure, shortened: as §1
Rattus norvegicus [4] = experiment: Antiinflammatory activity on Carrageenan rat's paw edema(CPE) after peroral administration of 100 mg/kg dose with control swelling of 64.2%; conditions: route oral
Rattus norvegicus [5] = experiment: Antiinflammatory activity on Zymosan-induced rat's paw edema(ZPE) after peroral administration of 100 mg/kg dose with control swelling of 71.7%; conditions: route oral
Procedure, shortened: (§3)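 Male Wistar rats weighing about 150 g were dosed orally with compound suspended in 5% arabic gum. 1 h later, 1% zymosan in 0.1 mL saline was injected subplantarly into the hind paw. Paw volume was measured by plethysmograph before dosing and 4 h after zymosan, with edema as the volume difference. Inhibition % was derived from mean swelling versus the control group.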

Rattus norvegicus [6] = experiment: Inhibition of carrageenan-induced rat's paw edema (CPE) after peroral administration of 100 mg/kg dose.; conditions: route oral; procedure, shortened: as §2
Rattus norvegicus [7] = experiment: Compound was tested for the inhibition of Zymosan-induced rat's paw edema(ZPE) after peroral administration of 3 mg/kg dose; conditions: route oral; procedure, shortened: as §3
Rattus norvegicus [8] = experiment: Compound was tested for the inhibition of arachidonic acid-induced rat's paw edema(APE) after peroral administration of 10 mg/kg dose; conditions: route oral
Procedure, shortened: (§4)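 Test: arachidonic acid paw edema in male Wistar rats of about 150 g. Oral dosing in 5% arabic gum came 1 h before subplantar injection of 1% arachidonic acid sodium salt in 0.1 mL saline into the hind paw. Plethysmograph paw volume was read before dosing and 1 h post-irritant, and edema = volume difference. % inhibition was taken from mean swelling against controls.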

Rattus norvegicus [9] = experiment: Compound was tested for the inhibition of rat reversed passive Arthus pleurisy after peroral administration of 10 mg/kg dose at 0.53+/-0.05 mL of exudate volume (injected intrapleurally); conditions: route oral; procedure, shortened: as §1
Rattus norvegicus [10] = experiment: Compound was tested for the inhibition of rat reversed passive Arthus pleurisy after peroral administration of 10 mg/kg dose at 4.6+/-0.25*10e6 no of cells; conditions: route oral; procedure, shortened: as §1
Rattus norvegicus [11] = experiment: Compound was tested for the inhibition of rat reversed passive Arthus pleurisy after peroral administration of 100 mg/kg dose at 0.08+/-0.01 mL of exudate volume (injected intrapleurally); conditions: route oral; procedure, shortened: as §1
Rattus norvegicus [12] = experiment: Compound was tested for the inhibition of Zymosan-induced rat's paw edema(ZPE) after peroral administration of 10 mg/kg dose; conditions: po; procedure, shortened: as §3
Rattus norvegicus [13] = experiment: Compound was tested for the inhibition of rat reversed passive Arthus pleurisy after peroral administration of 100 mg/kg dose at 2.13+/-0.24*10e6 no of cells; conditions: route oral; procedure, shortened: as §1
Rattus norvegicus [14] = experiment: Compound was tested for the inhibition of rat reversed passive Arthus pleurisy after peroral administration of 100 mg/kg dose at 2.13*10e6 no of cells with 3.86*10e6 cells of control; conditions: route oral; procedure, shortened: as §1
Rattus norvegicus [15] = experiment: Compound was tested for the inhibition of Carrageenan rat's paw edema(CPE) after peroral administration of 3 mg/kg dose; conditions: route oral
Rattus norvegicus [16] = experiment: Compound was tested for the inhibition of arachidonic acid-induced rat's paw edema(APE) after peroral administration of 3 mg/kg dose; conditions: route oral; procedure, shortened: as §4
Rattus norvegicus [17] = experiment: Compound was tested for the inhibition of arachidonic acid-induced rat's paw edema(APE) after peroral administration of 30 mg/kg dose; conditions: route oral; procedure, shortened: as §4
Rattus norvegicus [18] = experiment: Compound was tested for the inhibition of rat reversed passive Arthus pleurisy after peroral administration of 100 mg/kg dose at 0.08 mL of exudate volume with 0.86 mL of control (injected intrapleurally); conditions: route oral; procedure, shortened: as §1
Rattus norvegicus [19] = experiment: Compound was tested for the inhibition of rat reversed passive Arthus pleurisy after peroral administration of 25 mg/kg dose at 4.74+/-0.24*10e6 no of cells; conditions: route oral
Procedure, shortened: (§5)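 Male Wistar rats (about 250 g) under ether received 0.2 mL rabbit anti-egg-albumin antiserum intrapleurally. Thirty min later they got 15 mg EA/100 g body weight in 0.1 mL saline iv. Compounds were given orally beforehand. Rats were killed 4.5 h after induction and the thoracic cavity rinsed with 5 mL saline. Exudate volume and infiltrated cell count were read as mean ± SE. % inhibition is versus control.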

Rattus norvegicus [20] = experiment: Compound was tested for the inhibition of rat reversed passive Arthus pleurisy after peroral administration of 25 mg/kg dose at 0.4+/-0.07 mL of exudate volume (injected intrapleurally); conditions: route oral; procedure, shortened: as §5
Rattus norvegicus [21] = experiment: Compound was tested for the inhibition of rat reversed passive Arthus pleurisy after peroral administration of 5 mg/kg dose at 0.73+/-0.03 mL of exudate volume (injected intrapleurally); conditions: route oral; procedure, shortened: as §5
Rattus norvegicus [22] = experiment: Compound was tested for the inhibition of rat reversed passive Arthus pleurisy after peroral administration of 5 mg/kg dose at 2.79 +/- 0.19*10e6 no of cells; conditions: route oral; procedure, shortened: as §5
Rattus norvegicus [23] = experiment: Antiinflammatory activity on Carrageenan rat's paw edema(CPE) after peroral administration of 10 mg/kg dose with control swelling of 75.8%; conditions: route oral
Rattus norvegicus [24] = experiment: Antiinflammatory activity on Zymosan-induced rat's paw edema(ZPE) after peroral administration of 3 mg/kg dose with control swelling of 68.1%; conditions: route oral; procedure, shortened: as §3
Rattus norvegicus [25] = experiment: Compound was tested for the inhibition of arachidonic acid-induced rat's paw edema(APE) after peroral administration of 10 mg/kg dose with control swelling of 51.6%; conditions: route oral; procedure, shortened: as §4
Rattus norvegicus [26] = experiment: Compound was tested for the inhibition of arachidonic acid-induced rat's paw edema(APE) after peroral administration of 3 mg/kg dose with control swelling of 51.6%; conditions: route oral; procedure, shortened: as §4
Rattus norvegicus [27] = experiment: Compound was tested for the inhibition of arachidonic acid-induced rat's paw edema(APE) after peroral administration of 30 mg/kg dose with control swelling of 51.6%; conditions: route oral
Rattus norvegicus [28] = experiment: Antiinflammatory activity on Zymosan-induced rat's paw edema(ZPE) after peroral administration of 30 mg/kg dose with control swelling of 68.1%; conditions: route oral; procedure, shortened: as §3
Rattus norvegicus [29] = experiment: Antiinflammatory activity on Carrageenan rat's paw edema(CPE) after peroral administration of 3 mg/kg dose with control swelling of 75.8%; conditions: route oral
Rattus norvegicus [30] = experiment: Antiinflammatory activity on Carrageenan rat's paw edema(CPE) after peroral administration of 30 mg/kg dose with control swelling of 75.8%; conditions: route oral
Rattus norvegicus [31] = experiment: Antiinflammatory activity on Zymosan-induced rat's paw edema(ZPE) after peroral administration of 10 mg/kg dose with control swelling of 68.1%; conditions: route oral; procedure, shortened: as §3
Rattus norvegicus [32] = experiment: Compound was tested for the inhibition of Zymosan-induced rat's paw edema(ZPE) after peroral administration of 30 mg/kg dose; conditions: route oral; procedure, shortened: as §3
Rattus norvegicus [33] = experiment: Compound was tested for the inhibition of Carrageenan rat's paw edema(CPE) after peroral administration of 10 mg/kg dose; conditions: Rattus norvegicus, po
Rattus norvegicus [34] = experiment: Antiinflammatory activity on Zymosan-induced rat's paw edema(ZPE) after peroral administration of 3 mg/kg dose with control swelling of 55.1%; conditions: route oral; procedure, shortened: as §3
Rattus norvegicus [35] = experiment: Antiinflammatory activity on Zymosan-induced rat's paw edema(ZPE) after peroral administration of 10 mg/kg dose with control swelling of 55.1%; conditions: route oral; procedure, shortened: as §3
Rattus norvegicus [36] = experiment: Antiinflammatory activity on Zymosan-induced rat's paw edema(ZPE) after peroral administration of 100 mg/kg dose with control swelling of 55.1%; conditions: route oral; procedure, shortened: as §3

SMILES | inhibition in vivo at 100 mg/kg (Rattus norvegicus [2]) [%] | Swelling (Rattus norvegicus [4]) [%] | Swelling (Rattus norvegicus [5]) [%] | inhibition in vivo at 100 mg/kg (Rattus norvegicus [6]) [%] | inhibition in vivo at 3 mg/kg (Rattus norvegicus [7]) [%] | inhibition in vivo at 10 mg/kg (Rattus norvegicus [8]) [%] | inhibition in vivo at 10 mg/kg (Rattus norvegicus [12]) [%] | inhibition in vivo at 3 mg/kg (Rattus norvegicus [15]) [%] | Swelling (Rattus norvegicus [23]) [%] | Swelling (Rattus norvegicus [25]) [%] | Swelling (Rattus norvegicus [29]) [%] | inhibition in vivo at 30 mg/kg (Rattus norvegicus [32]) [%] | also measured
O=C(Nc1cnccn1)c1c(O)c2cccnc2n(-c2ccccc2)c1=O | 29.6 | 50.6 | 50.5 | 21.2 |  |  |  |  |  |  |  |  | inhibition in vivo at 100 mg/kg (Rattus norvegicus [1]): 24.3%; inhibition in vivo at 100 mg/kg (Rattus norvegicus [3]): 26.7%
O=C(Nc1ccncc1)c1c(O)c2cccnc2n(-c2ccccc2)c1=O | 34.9 | 48.6 | 46.7 | 24.3 | 11.9 | 50.6 | 20.3 | 4.9 | 71.3 | 25.5 | 72.1 | 28.8 | inhibition in vivo at 10 mg/kg (Rattus norvegicus [9]): 32.9%; inhibition in vivo at 10 mg/kg (Rattus norvegicus [10]): 35.8%; inhibition in vivo at 100 mg/kg (Rattus norvegicus [11]): 100%; inhibition in vivo at 100 mg/kg (Rattus norvegicus [13]): 58.6%; inhibition in vivo at 100 mg/kg (Rattus norvegicus [14]): 58.6%; inhibition in vivo at 3 mg/kg (Rattus norvegicus [16]): 36%; inhibition in vivo at 30 mg/kg (Rattus norvegicus [17]): 43.6%; inhibition in vivo at 100 mg/kg (Rattus norvegicus [18]): 100%; inhibition in vivo at 25 mg/kg (Rattus norvegicus [19]): 33.3%; inhibition in vivo at 25 mg/kg (Rattus norvegicus [20]): 51.4%; inhibition in vivo at 5 mg/kg (Rattus norvegicus [21]): -3.2%; inhibition in vivo at 5 mg/kg (Rattus norvegicus [22]): 26%; Swelling (Rattus norvegicus [24]): 60.6%; Swelling (Rattus norvegicus [26]): 33%; Swelling (Rattus norvegicus [27]): 29.1%; Swelling (Rattus norvegicus [28]): 48.5%; Swelling (Rattus norvegicus [30]): 58.8%; Swelling (Rattus norvegicus [31]): 54.3%
CN1C(C(=O)Nc2ccccn2)=C(O)c2ccccc2S1(=O)=O [PIROXICAM] |  |  |  |  | 2.2 | 17.2 | 9.4 | 54.6 | 25.8 | 42.7 | 34.4 | 8.7 | inhibition in vivo at 10 mg/kg (Rattus norvegicus [33]): 66%; Swelling (Rattus norvegicus [34]): 53.9%; Swelling (Rattus norvegicus [35]): 61.7%; Swelling (Rattus norvegicus [36]): 50.3%

Reference: ChEMBL document CHEMBL1126267, “A novel synthesis and potent antiinflammatory activity of 4-hydroxy-2(1H)-oxo-1-phenyl-1,8-naphthyridine-3-carboxamides” (1992)
